Laboratory results taken from ChEMBL document CHEMBL2380239, “Novel ROS-activated agents utilize a tethered amine to selectively target acute myeloid leukemia” (Bioorg Med Chem Lett, 2013).

What was measured:
HeLa = assay: Cytotoxicity against human HeLa cells after 48 hrs by MTT assay; type: functional, cell-based
[1] = Therapeutic index, ratio of IC50 for human CD34-positive blood stem/progenitor cells to IC50 for human MA9.3 cells; conditions: CD34-positive blood stem/progenitor cells versus MA9.3 cells, read-out: Ratio IC50
Summary of the method: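 Cytotoxicity was measured in parallel on non-cancerous human CD34+ blood stem/progenitor cells (UCB) and on the MA9.3 AML line, which was made by introducing the MLL-AF9 oncogene into human CD34+ cells. The index is IC50 in CD34+ cells divided by IC50 in MA9.3, reported as mean ± error.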

[2] = Cytotoxicity against human MA9.3 cells after 48 hrs by MTT assay; type: functional, cell-based
Summary of the method: (§1)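 Non-transformed human CD34+ blood stem/progenitor cells from umbilical cord blood were run alongside MA9.3, an AML line made by introducing the MLL-AF9 oncogene into human CD34+ cells. IC50 was determined on each cell type. Therapeutic index is the ratio between the MA9.3 and CD34+ IC50 values.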

[3] = Cytotoxicity against human CD34-positive blood stem/progenitor cells after 48 hrs by MTT assay; type: cell-based; summary of the method: as §1

| Compound | IC50 (HeLa) [µM] | selectivity ratio [1] | IC50 [2] [µM] | IC50 [3] [µM] |
| --- | --- | --- | --- | --- |
| CN(CCCCOc1ccc(O)cc1)c1ccccc1 | 12 |  |  |  |
| CN(CCCCCOc1ccc(O)cc1)c1ccccc1 | 13 |  |  |  |
| CN(CCOc1ccc(O)cc1)Cc1ccccc1 | 33 |  |  |  |
| CN(C(=O)COc1ccc(O)cc1)c1ccccc1 | > 125 |  |  |  |
| CN(CCCOc1ccccc1)c1ccccc1 | > 125 |  |  |  |
| CCOc1ccc(O)cc1 [1-hydroxy-4-ethoxybenzene] | > 125 |  |  |  |
| O=C(O)CCCc1ccc(N(CCCl)CCCl)cc1 [CHLORAMBUCIL] |  | 1.3 | 8.7 | 11 |
| Nc1ccn([C@@H]2O[C@H](CO)[C@@H](O)[C@@H]2O)c(=O)n1 [CYTARABINE] |  | 0.6 | 0.92 | 0.59 |
| COc1cccc2c1C(=O)c1c(O)c3c(c(O)c1C2=O)C[C@@](O)(C(=O)CO)C[C@@H]3O[C@H]1C[C@H](N)[C@H](O)[C@H](C)O1 [DOXORUBICIN] |  |  | 0.086 | 0.076 |
